Data: ChEMBL document CHEMBL4689842, “EUbOPEN Chemogenomics Library wave 1” (2021)
Several values for one entry are separate records, joined by “and”; a condition that tells them apart may be missing. Equal entries are not always repeated.

Tests used:
Assay type in all cases: toxicity, cell-based
Fibroblast [1] = experiment: Multiplex assay against human fibroblast; conditions: 1 µM, compound concentration 1 uM
Summary of the method: (§1)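 Four dyes were applied at seeding to live cells: Hoechst33342, BioTracker Green Microtubule Cytoskeleton Dye, MitoTracker Red and Annexin V Alexa Fluor 680. Imaging after compound addition used a CQ1 microscope at 37°C and 5% CO2. CellPathfinder machine-learning gating then sorted cells into Hoechst high-intensity objects or normal cells, normal cells into healthy, pyknosed or fragmented nuclei, and pyknosed cells into mitotic or apoptotic, with tubulin, mitochondrial-mass and membrane-permeability phenotypes given as per cents of healthy-nucleus cells.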

HEK-293T [2] = experiment: Multiplex assay against HEK293T; conditions: human, 1 µM, compound concentration 1 uM; summary of the method: as §1;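 on Population Tubulin-Different-Phenotype (%): share of the cells with healthy nuclei that show this phenotype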
U2OS [3] = experiment: Multiplex assay against U2OS; conditions: human, 1 µM, compound concentration 1 uM; summary of the method: as §1
HEK-293T [4] = experiment: Incucyte cell viability with HEK293T; conditions: human, 10 µM, compound concentration 10 uM; further: filed as whole numbers so only -1 and 0 and 1 occur
Fibroblast [5] = experiment: Incucyte cell viability with human fibroblast; conditions: 10 µM, compound concentration 10 uM; further: filed as whole numbers so only -1 and 0 and 1 occur
U2OS [6] = experiment: Incucyte cell viability with U2OS; conditions: human, 10 µM, compound concentration 10 uM; further: filed as whole numbers so only -1 and 0 and 1 occur
[7] = 6 h, replicate number 1, timepoint 6 hours
[8] = 12 h, replicate number 1, timepoint 12 hours
[9] = 18 h, replicate number 1, timepoint 18 hours
[10] = 24 h, replicate number 1, timepoint 24 hours

COc1cc(Nc2ccnc3ccc(Br)cc23)cc(OC)c1OC
Population Apoptotic (%) (Fibroblast [1]; 12 h, replicate 1): 51% and 75%
Population Fragmented Nuclei (%) (Fibroblast [1]; 12 h, replicate 1): 26% and 28%
Population Healthy Nuclei (%) (Fibroblast [1]; 12 h, replicate 1): 50% and 56%
Population Hoechst High Intensity Objects (%) (Fibroblast [1]; 12 h, replicate 1): 11%
Population Membrane Permeable-Phenotype (%) (Fibroblast [1]; 12 h, replicate 1): 5% and 4%
Population Mitochondria Different-Phenotype (%) (Fibroblast [1]; 12 h, replicate 1): 22% and 8%
Population Mitotic Cells (%) (Fibroblast [1]; 12 h, replicate 1): 48% and 25%
Population Normal (%) (Fibroblast [1]; 12 h, replicate 1): 88%
Population Pyknosed Nuclei (%) (Fibroblast [1]; 12 h, replicate 1): 23% and 15%
Total Cell Count (Fibroblast [1]; 12 h, replicate 1): 152 and 176
Population Apoptotic (%) (Fibroblast [1]; 12 h, replicate 2): 50%
Population Fragmented Nuclei (%) (Fibroblast [1]; 12 h, replicate 2): 66% and 79%
Population Hoechst High Intensity Objects (%) (Fibroblast [1]; 12 h, replicate 2): 49% and 39%
Population Membrane Permeable-Phenotype (%) (Fibroblast [1]; 12 h, replicate 2): 11% and 0%
Population Mitotic Cells (%) (Fibroblast [1]; 12 h, replicate 2): 50%
Population Normal (%) (Fibroblast [1]; 12 h, replicate 2): 50% and 60%
Population Pyknosed Nuclei (%) (Fibroblast [1]; 12 h, replicate 2): 6% and 11%
Population Tubulin-Different-Phenotype (%) (Fibroblast [1]; 12 h, replicate 2): 11% and 0%
Total Cell Count (Fibroblast [1]; 12 h, replicate 2): 65 and 56
Population Apoptotic (%) (Fibroblast [1]; 24 h, replicate 1): 76%
Population Fragmented Nuclei (%) (Fibroblast [1]; 24 h, replicate 1): 28% and 23%
Population Healthy Nuclei (%) (Fibroblast [1]; 24 h, replicate 1): 55% and 61%
Population Hoechst High Intensity Objects (%) (Fibroblast [1]; 24 h, replicate 1): 15%
Population Membrane Permeable-Phenotype (%) (Fibroblast [1]; 24 h, replicate 1): 6% and 1%
Population Mitochondria Different-Phenotype (%) (Fibroblast [1]; 24 h, replicate 1): 1%
Population Mitotic Cells (%) (Fibroblast [1]; 24 h, replicate 1): 23%
Population Normal (%) (Fibroblast [1]; 24 h, replicate 1): 84%
Population Pyknosed Nuclei (%) (Fibroblast [1]; 24 h, replicate 1): 15%
Total Cell Count (Fibroblast [1]; 24 h, replicate 1): 189 and 165
Population Fragmented Nuclei (%) (Fibroblast [1]; 24 h, replicate 2): 65% and 71%
Population Healthy Nuclei (%) (Fibroblast [1]; 24 h, replicate 2): 31% and 15%
Population Hoechst High Intensity Objects (%) (Fibroblast [1]; 24 h, replicate 2): 42% and 34%
Population Membrane Permeable-Phenotype (%) (Fibroblast [1]; 24 h, replicate 2): 9% and 0%
Population Mitochondria Different-Phenotype (%) (Fibroblast [1]; 24 h, replicate 2): 18% and 40%
Population Normal (%) (Fibroblast [1]; 24 h, replicate 2): 57% and 65%
Population Tubulin-Different-Phenotype (%) (Fibroblast [1]; 24 h, replicate 2): 0% and 20%
Total Cell Count (Fibroblast [1]; 24 h, replicate 2): 61 and 49
Population Apoptotic (%) (HEK-293T [2]; 12 h, replicate 1): 21% and 25%
Population Fragmented Nuclei (%) (HEK-293T [2]; 12 h, replicate 1): 24% and 18%
Population Healthy Nuclei (%) (HEK-293T [2]; 12 h, replicate 1): 35% and 54%
Population Hoechst High Intensity Objects (%) (HEK-293T [2]; 12 h, replicate 1): 16%
Population Membrane Permeable-Phenotype (%) (HEK-293T [2]; 12 h, replicate 1): 12% and 4%
Population Mitotic Cells (%) (HEK-293T [2]; 12 h, replicate 1): 78% and 74%
Population Normal (%) (HEK-293T [2]; 12 h, replicate 1): 83%
Population Pyknosed Nuclei (%) (HEK-293T [2]; 12 h, replicate 1): 40% and 27%
Total Cell Count (HEK-293T [2]; 12 h, replicate 1): 627 and 585
Population Apoptotic (%) (HEK-293T [2]; 12 h, replicate 2): 17% and 8%
Population Fragmented Nuclei (%) (HEK-293T [2]; 12 h, replicate 2): 11% and 4%
Population Healthy Nuclei (%) (HEK-293T [2]; 12 h, replicate 2): 59% and 75%
Population Membrane Permeable-Phenotype (%) (HEK-293T [2]; 12 h, replicate 2): 3% and 0%
Population Mitotic Cells (%) (HEK-293T [2]; 12 h, replicate 2): 82% and 91%
Population Normal (%) (HEK-293T [2]; 12 h, replicate 2): 92% and 97%
Population Pyknosed Nuclei (%) (HEK-293T [2]; 12 h, replicate 2): 29% and 20%
Total Cell Count (HEK-293T [2]; 12 h, replicate 2): 1015 and 1049
Population Apoptotic (%) (HEK-293T [2]; 24 h, replicate 1): 32% and 19%
Population Fragmented Nuclei (%) (HEK-293T [2]; 24 h, replicate 1): 23% and 12%
Population Healthy Nuclei (%) (HEK-293T [2]; 24 h, replicate 1): 41% and 67%
Population Hoechst High Intensity Objects (%) (HEK-293T [2]; 24 h, replicate 1): 14% and 10%
Population Membrane Permeable-Phenotype (%) (HEK-293T [2]; 24 h, replicate 1): 7%
Population Mitotic Cells (%) (HEK-293T [2]; 24 h, replicate 1): 67% and 80%
Population Normal (%) (HEK-293T [2]; 24 h, replicate 1): 85% and 89%
Population Pyknosed Nuclei (%) (HEK-293T [2]; 24 h, replicate 1): 35% and 20%
Population Tubulin-Different-Phenotype (%) (HEK-293T [2]; 24 h, replicate 1): 30% and 15%
Total Cell Count (HEK-293T [2]; 24 h, replicate 1): 604 and 574
Population Apoptotic (%) (HEK-293T [2]; 24 h, replicate 2): 14% and 7%
Population Fragmented Nuclei (%) (HEK-293T [2]; 24 h, replicate 2): 11% and 8%
Population Healthy Nuclei (%) (HEK-293T [2]; 24 h, replicate 2): 50% and 79%
Population Hoechst High Intensity Objects (%) (HEK-293T [2]; 24 h, replicate 2): 8% and 3%
Population Membrane Permeable-Phenotype (%) (HEK-293T [2]; 24 h, replicate 2): 2% and 1%
Population Mitochondria Different-Phenotype (%) (HEK-293T [2]; 24 h, replicate 2): 55%
Population Mitotic Cells (%) (HEK-293T [2]; 24 h, replicate 2): 86% and 92%
Population Normal (%) (HEK-293T [2]; 24 h, replicate 2): 91% and 96%
Total Cell Count (HEK-293T [2]; 24 h, replicate 2): 1011 and 1289
Population Apoptotic (%) (U2OS [3]; 12 h, replicate 1): 45% and 33%
Population Fragmented Nuclei (%) (U2OS [3]; 12 h, replicate 1): 9% and 8%
Population Healthy Nuclei (%) (U2OS [3]; 12 h, replicate 1): 83% and 79%
Population Hoechst High Intensity Objects (%) (U2OS [3]; 12 h, replicate 1): 6% and 5%
Population Membrane Permeable-Phenotype (%) (U2OS [3]; 12 h, replicate 1): 22% and 14%
Population Mitochondria Different-Phenotype (%) (U2OS [3]; 12 h, replicate 1): 28% and 29%
Population Mitotic Cells (%) (U2OS [3]; 12 h, replicate 1): 54% and 66%
Population Normal (%) (U2OS [3]; 12 h, replicate 1): 93% and 94%
Population Pyknosed Nuclei (%) (U2OS [3]; 12 h, replicate 1): 7% and 11%
Population Tubulin-Different-Phenotype (%) (U2OS [3]; 12 h, replicate 1): 39% and 14%
Total Cell Count (U2OS [3]; 12 h, replicate 1): 135 and 196
Population Fragmented Nuclei (%) (U2OS [3]; 12 h, replicate 2): 12% and 20%
Population Healthy Nuclei (%) (U2OS [3]; 12 h, replicate 2): 70% and 71%
Population Hoechst High Intensity Objects (%) (U2OS [3]; 12 h, replicate 2): 12% and 19%
Population Membrane Permeable-Phenotype (%) (U2OS [3]; 12 h, replicate 2): 25% and 16%
Population Mitochondria Different-Phenotype (%) (U2OS [3]; 12 h, replicate 2): 38% and 23%
Population Normal (%) (U2OS [3]; 12 h, replicate 2): 87% and 80%
Population Pyknosed Nuclei (%) (U2OS [3]; 12 h, replicate 2): 16%
Population Tubulin-Different-Phenotype (%) (U2OS [3]; 12 h, replicate 2): 37% and 22%
Total Cell Count (U2OS [3]; 12 h, replicate 2): 102 and 150
Population Apoptotic (%) (U2OS [3]; 24 h, replicate 1): 31% and 83%
Population Fragmented Nuclei (%) (U2OS [3]; 24 h, replicate 1): 11% and 13%
Population Healthy Nuclei (%) (U2OS [3]; 24 h, replicate 1): 71% and 66%
Population Hoechst High Intensity Objects (%) (U2OS [3]; 24 h, replicate 1): 6%
Population Membrane Permeable-Phenotype (%) (U2OS [3]; 24 h, replicate 1): 18% and 16%
Population Normal (%) (U2OS [3]; 24 h, replicate 1): 93%
Population Pyknosed Nuclei (%) (U2OS [3]; 24 h, replicate 1): 17% and 20%
Population Tubulin-Different-Phenotype (%) (U2OS [3]; 24 h, replicate 1): 21% and 22%
Total Cell Count (U2OS [3]; 24 h, replicate 1): 259 and 175
Population Fragmented Nuclei (%) (U2OS [3]; 24 h, replicate 2): 10% and 14%
Population Healthy Nuclei (%) (U2OS [3]; 24 h, replicate 2): 58% and 59%
Population Hoechst High Intensity Objects (%) (U2OS [3]; 24 h, replicate 2): 16%
Population Membrane Permeable-Phenotype (%) (U2OS [3]; 24 h, replicate 2): 22% and 17%
Population Mitochondria Different-Phenotype (%) (U2OS [3]; 24 h, replicate 2): 57% and 19%
Population Normal (%) (U2OS [3]; 24 h, replicate 2): 83%
Population Pyknosed Nuclei (%) (U2OS [3]; 24 h, replicate 2): 31% and 25%
Population Tubulin-Different-Phenotype (%) (U2OS [3]; 24 h, replicate 2): 33% and 28%
Total Cell Count (U2OS [3]; 24 h, replicate 2): 113 and 193
Growth Rate (HEK-293T [4]; [7]): 0
Growth Rate (HEK-293T [4]; [8]): 0
Growth Rate (HEK-293T [4]; [9]): 0
Growth Rate (HEK-293T [4]; [10]): 0
Growth Rate (Fibroblast [5]; [7]): 0
Growth Rate (Fibroblast [5]; [8]): 0
Growth Rate (Fibroblast [5]; [9]): 0
Growth Rate (Fibroblast [5]; [10]): 0
Growth Rate (U2OS [6]; 0 h, replicate number 1, timepoint 0 hours): 0
Growth Rate (U2OS [6]; [7]): 0
Growth Rate (U2OS [6]; [8]): 0
Growth Rate (U2OS [6]; [9]): 0
Growth Rate (U2OS [6]; [10]): 0
